Compound activity deposited in PubChem by several laboratories.
MT stabilizer: microtubule stabilizers in HeLa cells, primary screen, imaging, high-content imaging | 200,000 compounds, 0.83% hits | HeLa tubulin immunostaining HCS, 24 h; share of cells brighter than vehicle mean+2SD | % tubulin-high responders, % at 10 µM;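 active = plate Z-score above 3 for both tubulin-high and condensed-nucleus cell shares, with cell loss under 80%, at 10 µM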;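 also: anti alpha tubulin signal scored within the nucleus-defined area of each cell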
Ba/F3 V617F tox: reduced viability of JAK2V617F-dependent Ba/F3 cells, primary screen, JAK2V617F inhibitor project, cell-based, Ba/F3 EpoR-JAK2V617F, luminescence. ATP luminescence. inhibition, % at 5.6 µM. 220,000 compounds, 1.1% hits;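 active = inhibition above the campaign mean plus 3 SD over all tested compounds, cut at about 24% in these data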;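 also: cytokine-independent growth of Ba/F3 cells driven by EpoR plus mutant JAK2; 0% = DMSO-treated cells and 100% = JAK inhibitor I control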
IEC-6 cytotox: cytotoxicity in IEC-6 intestinal epithelial cells, primary screen, cytotoxicity control for KLF5 inhibitor project, cell-based, luminescence; IEC-6 cytotoxicity, luminescence viability; inhibition, % at 5 µM; 290,000 compounds, 0.78% hits; in the data active = inhibition above about 22%;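 also: 0% = plate median of test compound wells and 100% = cytotoxic reference compound wells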
BaF3 tox: parental Ba/F3 cell viability inhibition, counter-screen for JAK2V617F inhibitor project, murine pro-B, CellTiter-Glo luminescence; CellTiter-Glo ATP luminescence; inhibition, % at 5.6 µM; 220,000 compounds, 1.1% hits; AID 1486, 2009;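 active = inhibition above a per-campaign cutoff, the mean inhibition of all tested compounds plus 3 SD, cut at about 27% in these data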;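 also: 0% = DMSO wells and 100% = JAK Inhibitor I control wells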
bCat nuc transl: modulators of beta-catenin nuclear translocation, primary screen, imaging, HeLa cells, immunofluorescence, high-content; 190,000 compounds, 0.3% hits; nuclear translocation activity, % at 5 µM;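 active = nuclear translocation activity above 50% at 5 µM, with a well cell count of 50 or more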;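 also: per-cell ratio of nuclear to cytoplasmic median beta-catenin stain intensity; plate controls were DMSO negative control for no effect and GSK-3 inhibitor IX positive control for full effect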
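System: Human HeLa cells, endogenous beta-catenin | Compound dosing: 5 µM primary, 0.02–20 µM confirmation | Timing: 24 h compound exposure at 37°C, 5% CO2 | Measured by: Fluorescence imaging of beta-catenin antibody stain plus DAPI | Read-out basis: % activation of per-cell nuclear versus cytoplasmic median beta-catenin signal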
APP transl inh: inhibitors of APP translation via 5'UTR reporter, primary screen, APP 5'UTR luciferase, SH-SY5Y cells; SH-SY5Y APP 5'UTR-luciferase reporter, luminescence; inhibition, % at 2 µM; 190,000 compounds, 0.82% hits; AID 1285, 2008;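 active = inhibition above a set limit, derived from the sample mean plus 3 SD, cut at about 45% in these data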
Active calls of the source: *; / = no result given. Shown are actives, neighbours in structure and some others; about 2.2% of the full set was active somewhere.

SMILES	MT stabilizer	Ba/F3 V617F tox	IEC-6 cytotox	BaF3 tox	bCat nuc transl	APP transl inh
Cc1ccc2cc(C3C(C#N)=C(N)Oc4c3ccc3cccnc43)c(=O)[nH]c2c1 (stereo not given)	1	-1	-12	0	-1	38
CN(C)/C=C/C(=O)c1ccc(Cl)c([N+](=O)[O-])c1	0	4	7	8	-1	-25
O=C(NN(CC(O)COc1ccccc1)CC(O)COc1ccccc1)c1ccccc1 (stereo not given)	/	-2	4	0	2	/
COc1ccc(/C(C)=N/OC/C(O)=C(\C#N)c2nc3ccccc3[nH]2)cc1OC	16*	0	-2	7	3	-15
O=C(O)Cc1ccc(NC(=S)Nc2ccc(Br)cc2Cl)cc1	/	-3	-4	-3	1	/
Cc1ccc(Nc2nc(N)nc(CN3CCC(C)CC3)n2)c(C)c1	3	-2	6	89*	/	-16
O=C(NNc1ccccn1)C(c1ccccc1)c1ccccc1	2	5	-1	9	0	20
CCc1ccc(-c2cc(C)no2)cc1S(=O)(=O)N1CCN(c2ccccn2)CC1	/	/	-1	/	/	/
COc1cc2ccccc2cc1C(=O)Nc1ccc(Cc2ccncc2)cc1	50*	-2	-5	8	3	-5
CCN1CCN(C(=O)c2ccc3nc(-c4ccccc4)c(-c4ccccc4)nc3c2)CC1	/	/	-6	/	/	/
CCC(C)CCN1C(Nc2ccccc2)=NC[C@@H]1Cc1ccccc1 (stereo not given in full)	/	/	0	/	/	/
COc1ccccc1-n1cnc2cc(NCc3ccccc3O)ccc21	/	2	1	2	6	/
CCCc1[nH]n(-c2ccc(F)cc2)c(=O)c1C=Nc1cccc(F)c1	17*	-2	-6	3	36	34
COc1ccc(C2C(C#N)=C(N)Oc3cc(O)ccc32)cc1C (stereo not given)	/	/	-3	/	/	/
CC1CCC2(CC1)NC(=O)N(CC(=O)c1ccc(Cl)s1)C2=O (stereo not given)	/	/	-2	/	/	/
Brc1ccccc1-c1nnc2sc(-c3ccc4c(c3)OCCO4)nn12	38*	4	9	2	/	-6
O=C(COC(=O)c1cccc2ccccc12)Nc1ncc(C(F)(F)F)cc1Cl	3	-3	-3	3	/	-13
Cc1ccc(Nc2c(-c3ccccn3)nc3ccc(C)cn23)cc1	11	4	-1	2	-4	60*
CCOc1ccc(N2CC(=O)N(c3ccc(OCC)cc3)CC2=O)cc1	3	-1	0	93*	-1	3
CCOc1cc(/C=N\NC(=O)c2ccc(NC(=O)C(C)(C)C)cc2)ccc1OC(=O)c1ccc(OC)cc1	4	-4	2	1	-1	94*
CCOC(=O)C1(CCOc2ccccc2)CCN(Cc2cccc(OC)c2OC)CC1	/	/	2	/	/	/
C#CC[N+](C)(C)CCCCCCCCCC	6	79*	21	79*	8	-4
Cc1nc([N+](=O)[O-])c(Br)n1CC(=O)c1ccc(F)cc1	2	37*	18	-8	0	-7
O=C(CSc1nc2ccccc2n1Cc1ccccc1)N/N=C/c1ccccc1C(=O)O	/	-2	-4	2	-1	/
CC(C)(C)C(=O)/C(=C\c1ccc([N+](=O)[O-])cc1)n1cncn1	10	97*	23*	90*	0	93*
SMILES	MT stabilizer	Ba/F3 V617F tox	IEC-6 cytotox	BaF3 tox	bCat nuc transl	APP transl inh
CCOC(=O)c1ccccc1-c1csc(N)n1	3	5	6	53*	-4	-9
COCCN(Cc1cc2ccc(C)cc2n2nnnc12)Cc1nnnn1C(C)(C)C	3	-3	-4	1	-7	46*
O=C(c1ccc2c(c1)C(=O)N(CCCO)C2=O)c1ccc2c(c1)C(=O)N(CCCO)C2=O	5	1	2	4	-1	1
NC1=NC2(CCCC2)n2c(nc3ccccc32)N1	3	4	6	-7	-3	4
O=C(CCCl)N1CCN(c2nc(-c3ccccc3)cs2)CC1	/	/	0	/	/	/
CCC(=O)Nc1nonc1-c1nc2ccccc2n1Cc1cccc2ccccc12	13	-1	5	5	101*	89*
COc1ccc(OC)c(-n2nnnc2SCC(=O)N2CCN(C(=O)c3ccco3)CC2)c1	1	1	0	41*	5	3
COc1ccc(C(NC(=O)C(C)C)c2c(O)ccc3ccccc23)cc1OC (stereo not given)	3	2	0	8	-1	/
CCOC(=O)C1C(=O)NC(c2ccccc2)=NC1c1ccc(F)cc1 (stereo not given)	2	-4	6	0	/	-3
O=C(Cn1cnc([N+](=O)[O-])c1)NCCc1ccccc1	/	/	-4	/	/	/
CCOC(=O)N1CCN(c2c(NCc3ccc(Cl)cc3)c(=O)c2=O)CC1	7	35*	19	69*	/	36
S=c1[nH]nc(-c2n[nH]c3c2CCC3)n1/N=C/C=C/c1ccco1	/	-1	-18	-5	-1	/
Cc1cc2c(cc1C)C(c1ccccc1Br)CC(=O)N2 (stereo not given)	10	-3	4	1	0	-6
Cc1nc2ncccn2c1-c1csc(Nc2ccc(S(N)(=O)=O)cc2)n1	/	/	-7	/	/	/
CC(C)(C)n1ncc2c(=O)n(CC(=O)NCc3ccccc3)cnc21	32*	-3	2	3	-2	-168
CC(=O)N1N=C(c2ccco2)CC1c1cc2ccc(C)cc2nc1Cl (stereo not given)	/	-2	-5	-3	2	/
O=C(OCc1nc2ccccc2s1)C1CCN(S(=O)(=O)c2cccs2)CC1	5	2	-1	96*	-3	-29
COCCN1C2=C(C(=O)CC(C)(C)C2)C(c2ccc(OC)c(OC)c2)C2=C1CC(C)(C)CC2=O	/	/	-4	/	/	/
C1=C2C[N+]3(CCCC3)CC2Cc2ccc3ccccc3c21 (stereo not given)	1	64*	2	55*	/	12
NS(=O)(=O)c1cccc(NC(=O)C(Cc2ccccc2)NC(=O)c2ccccc2)c1 (stereo not given)	/	/	-6	/	/	/
Cc1cc(C)nc(/N=C(\N)Nc2cccc(OCc3ccccc3)c2)n1	/	10	17	3	26	/
COc1cc(/C=C2\SC(=N)N(c3ccc(F)cc3)C2=O)ccc1O	10*	0	12	4	2	-14
Cc1cc2oc(C(=O)NCc3ccccc3)cc(=O)c2cc1C	/	/	22*	/	/	/
CCN(CC)c1ccc(/C=N/NC(=O)c2cccc(S(=O)(=O)Nc3ccccc3OC)c2)c(O)c1	5	10	31*	4	/	70*
CCOCCCNC(=O)/C(C#N)=C/c1cc(OC)c(O)c([N+](=O)[O-])c1	24*	6	2	12	1	25
CCCC1=[N+](CC(=O)c2ccccc2)CCn2c(C)ccc21	2	32*	6	27*	/	-4
C#CC[N+]1(CC#Cc2ccc(C)cc2)CCCCC1	2	69*	-3	66*	-3	1
